This is an account of results in ChEMBL document CHEMBL4028905, “A Unique Approach to Design Potent and Selective Cyclic Adenosine Monophosphate Response Element Binding Protein, Binding Protein (CBP) Inhibitors” (J Med Chem, 2017).

The target in data set [1] is Bromodomain-containing protein 4 (Homo sapiens, UniProt O60885). Put plainly: Inhibition of His tagged recombinant BRD4 bromodomain 1 (unknown origin) by TR-FRET assay. The method, boiled down:
(§1)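 Recombinant His-tagged bromodomains purified by Ni affinity, tag removed with thrombin, checked by mass spectrometry. Assay is TR-FRET competition against a biotinylated small-molecule ligand. Normalized inhibition vs concentration fit to 4-parameter Hill equation; […] for optimization.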
In general terms: In TR-FRET formats the signal depends on donor and acceptor labels being close together.

For the next data set, the target named is CREB-binding protein (Homo sapiens, UniProt Q92793). Put plainly: Inhibition of His tagged recombinant CBP (unknown origin) by TR-FRET assay. The method, boiled down: as §1
Sequence of CREB-binding protein (Q92793 whole entry): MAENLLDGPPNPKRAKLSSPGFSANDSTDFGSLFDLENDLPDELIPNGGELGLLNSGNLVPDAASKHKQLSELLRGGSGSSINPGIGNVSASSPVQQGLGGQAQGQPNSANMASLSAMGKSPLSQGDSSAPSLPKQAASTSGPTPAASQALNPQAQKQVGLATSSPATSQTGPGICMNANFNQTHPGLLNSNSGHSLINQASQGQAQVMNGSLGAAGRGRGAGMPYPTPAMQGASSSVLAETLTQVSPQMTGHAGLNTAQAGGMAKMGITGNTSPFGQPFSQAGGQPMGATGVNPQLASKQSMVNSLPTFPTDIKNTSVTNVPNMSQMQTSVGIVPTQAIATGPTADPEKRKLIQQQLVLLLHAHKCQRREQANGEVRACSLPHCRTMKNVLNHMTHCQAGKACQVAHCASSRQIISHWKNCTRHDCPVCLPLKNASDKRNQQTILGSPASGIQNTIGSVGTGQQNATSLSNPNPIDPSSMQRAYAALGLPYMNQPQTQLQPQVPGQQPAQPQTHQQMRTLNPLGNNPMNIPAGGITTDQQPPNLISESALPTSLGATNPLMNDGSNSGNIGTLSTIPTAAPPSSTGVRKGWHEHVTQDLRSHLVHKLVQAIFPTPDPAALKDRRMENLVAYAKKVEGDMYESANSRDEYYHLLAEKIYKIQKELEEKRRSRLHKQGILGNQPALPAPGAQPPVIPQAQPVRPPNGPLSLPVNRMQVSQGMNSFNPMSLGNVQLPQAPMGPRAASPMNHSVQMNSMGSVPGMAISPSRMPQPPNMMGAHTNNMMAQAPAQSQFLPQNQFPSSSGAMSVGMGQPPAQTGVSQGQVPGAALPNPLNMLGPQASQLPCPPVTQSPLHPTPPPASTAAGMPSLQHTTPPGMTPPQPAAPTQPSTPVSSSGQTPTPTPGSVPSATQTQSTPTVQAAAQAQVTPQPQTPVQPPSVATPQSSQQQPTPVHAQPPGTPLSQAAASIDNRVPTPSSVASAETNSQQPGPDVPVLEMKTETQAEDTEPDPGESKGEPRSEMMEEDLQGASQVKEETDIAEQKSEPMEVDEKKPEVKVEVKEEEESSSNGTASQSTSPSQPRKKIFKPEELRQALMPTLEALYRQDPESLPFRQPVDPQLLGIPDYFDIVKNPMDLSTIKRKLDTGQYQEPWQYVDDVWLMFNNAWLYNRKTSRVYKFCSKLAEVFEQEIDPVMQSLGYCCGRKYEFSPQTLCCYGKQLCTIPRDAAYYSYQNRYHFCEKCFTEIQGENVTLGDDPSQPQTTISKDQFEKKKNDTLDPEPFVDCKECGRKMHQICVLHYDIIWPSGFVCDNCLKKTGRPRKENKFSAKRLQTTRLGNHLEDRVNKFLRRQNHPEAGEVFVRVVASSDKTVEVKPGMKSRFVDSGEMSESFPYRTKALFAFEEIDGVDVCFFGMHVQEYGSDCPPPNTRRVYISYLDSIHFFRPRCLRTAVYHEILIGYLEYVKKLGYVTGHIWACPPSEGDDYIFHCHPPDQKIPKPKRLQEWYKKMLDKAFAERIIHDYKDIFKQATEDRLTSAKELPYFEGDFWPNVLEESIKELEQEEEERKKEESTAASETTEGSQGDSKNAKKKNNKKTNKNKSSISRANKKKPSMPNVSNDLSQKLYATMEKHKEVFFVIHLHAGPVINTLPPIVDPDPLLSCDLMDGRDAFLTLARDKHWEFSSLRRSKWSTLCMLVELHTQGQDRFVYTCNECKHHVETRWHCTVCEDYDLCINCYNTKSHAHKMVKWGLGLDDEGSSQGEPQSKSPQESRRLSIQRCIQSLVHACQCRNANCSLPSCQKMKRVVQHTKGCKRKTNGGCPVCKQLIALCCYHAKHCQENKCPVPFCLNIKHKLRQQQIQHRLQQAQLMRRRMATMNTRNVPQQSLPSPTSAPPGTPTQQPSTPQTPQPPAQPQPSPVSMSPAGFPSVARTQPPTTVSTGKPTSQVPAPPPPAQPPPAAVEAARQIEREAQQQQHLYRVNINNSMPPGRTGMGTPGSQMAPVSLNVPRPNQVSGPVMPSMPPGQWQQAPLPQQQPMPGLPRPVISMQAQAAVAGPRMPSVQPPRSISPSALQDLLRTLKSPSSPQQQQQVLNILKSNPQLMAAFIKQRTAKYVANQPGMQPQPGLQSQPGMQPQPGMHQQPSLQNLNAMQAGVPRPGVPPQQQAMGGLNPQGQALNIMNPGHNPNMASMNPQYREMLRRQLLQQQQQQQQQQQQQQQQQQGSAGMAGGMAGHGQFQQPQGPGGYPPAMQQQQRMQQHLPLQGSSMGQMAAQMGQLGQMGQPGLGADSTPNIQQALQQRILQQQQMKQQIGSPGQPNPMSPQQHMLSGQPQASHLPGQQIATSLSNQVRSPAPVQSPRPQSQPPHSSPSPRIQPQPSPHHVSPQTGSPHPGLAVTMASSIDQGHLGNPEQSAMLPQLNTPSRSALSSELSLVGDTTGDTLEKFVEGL
The species named for another data set is Homo sapiens. Put plainly: Selectivity ratio of IC50 for His tagged recombinant BRD4 bromodomain 1 (unknown origin) to IC50 for His tagged recombinant CBP (unknown origin).
Data set [2] is described as follows: Intrinsic clearance in human liver microsomes at 1 uM in presence of NADPH by LC-MS/MS analysis. The data set is classed as ADME, microsome. The settings on record: read-out: CLH. For orientation: Liver microsomes are a subcellular fraction often used to study metabolism.
For data set [3], the target named is CREB-binding protein/Histone acetyltransferase p300 (Homo sapiens, UniProt Q09472+Q92793). Put plainly: Inhibition of P300/CBP in human MV4-11 cells assessed as reduction in MYC expression after 4 hrs by luminescence based assay. The data set is classed as cell-based. The method in brief:
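MV-4-11 cells plated at 10,000 per well in RPMI1640 with 10% FBS and 2 mM L-glutamine. Compounds added in DMSO at a final 0.1% and incubated 4 h at 37 °C before MYC expression read-out; EC50 derived.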

Data set [4] can be described thus: Intrinsic clearance in mouse liver microsomes at 1 uM in presence of NADPH by LC-MS/MS analysis. Type of data set: ADME, microsome. The settings on record: read-out: CLH.
Data set [5] in a line: Intrinsic clearance in rat liver microsomes at 1 uM in presence of NADPH by LC-MS/MS analysis. The data set is classed as ADME, microsome. The settings on record: read-out: CLH.

As for `CNC(=O)N1CCOc2ccc(N3CCCc4cc(-c5cnn(C)c5)c(C(F)F)cc43)cc2C1`, the IC50 (in general, the concentration that gives 50% inhibition) came to 7.4 µM in data set [1] and 0.013 µM on CREB-binding protein. Besides, the Ratio IC50 in the data set listed under Homo sapiens came out at 570.

With `COc1cccc2c1N(CCCNC(=O)c1cccc3c1N[C@H](C)C(=O)N3)CCC2`, the IC50 in data set [1] amounted to 13 µM. Moreover, in the data set listed under Homo sapiens, the Ratio IC50 is 22.

As for `Cn1cc(-c2cc3c(cc2C(F)F)N(c2ccc4c(c2)n(C)c(=O)n4C)CCC3)cn1`, the CLint scaled at 1 µM in data set [2] worked out at 16 mL/min/kg; in data set [4], 61 mL/min/kg; in data set [5], 38 mL/min/kg. Also, the values for the IC50 (in data set [1]; on CREB-binding protein) were 4.1 µM and 0.02 µM, respectively. The 50% effective concentration (EC50) (usually the concentration that produces a half-maximal response) in data set [3] is 1 µM. Moreover, in the data set listed under Homo sapiens, the Ratio IC50 is 210.

In the case of `CN1C(=O)CCc2ccc(N3CCCc4cc(-c5cnn(C)c5)c(C(F)F)cc43)cc21`, the IC50 in data set [1] is over 20 µM; on CREB-binding protein it was 0.038 µM. In addition, the Ratio IC50 in the data set filed under Homo sapiens was over 530.

`C[C@H]1Nc2c(cccc2N2CCCc3cc(-c4cnn(C)c4)c(C(F)F)cc32)NC1=O`: the IC50 in data set [1] is over 20 µM.

Consider `CCC(=O)N1CCOc2c(cc(-c3ccc(OC)c(OC)c3)cc2OC[C@H]2CCCN(C)C2)C1`, for which the Ratio IC50 in the data set listed under Homo sapiens is 34.

Take `CC(=O)N1CCc2c(cc(N3CCCc4cc(-c5cnn(C)c5)c(C(F)F)cc43)c(=O)n2C)C1`: the IC50 in data set [1] was over 20 µM. Besides, the Ratio IC50 in the data set listed under Homo sapiens was over 430.

For the molecule `CNC(=O)c1c[nH]c2cnc(N3CCCc4cc(-c5cnn(C)c5)c(C(F)F)cc43)cc12`, the CLint scaled at 1 µM is 6.9 mL/min/kg in data set [2], 39 mL/min/kg in data set [4] and 17 mL/min/kg in data set [5]. For the same molecule, the IC50 in data set [1] came out at 3.9 µM. In addition, in data set [3], the EC50 was 0.36 µM. In the data set filed under Homo sapiens, the Ratio IC50 came out at 780.

`CC(=O)N1CCCc2cc(N3CCCc4cc(-c5cnn(C)c5)c(C(F)F)cc43)ccc21`: the IC50 turned out to be 6.9 µM in data set [1] and 0.45 µM on CREB-binding protein. In addition, the Ratio IC50 in the data set filed under Homo sapiens was over 15.

As to `CCC(=O)N1CCCc2cc(NS(=O)(=O)c3ccc(F)cc3C)ccc21`, the IC50 is 74 µM in data set [1] and 3 µM on CREB-binding protein. In the data set filed under Homo sapiens, the Ratio IC50 came out at 25.

On to `CC(=O)N1CCc2c(cc(-c3cccc(Cl)c3)c(=O)n2CC2CC2)C1`, for which the figures for the half-inhibitory concentration (IC50) (in data set [1]; at CREB-binding protein) were 52 µM and 0.54 µM, respectively. Besides, the Ratio IC50 in the data set listed under Homo sapiens is 96.

Consider `CCOC(=O)c1cnc2ccc(C(=O)OC)cc2c1Nc1cccc(C(=O)O)c1`, for which the IC50 in data set [1] was over 20 µM; at CREB-binding protein, 0.23 µM. For the same molecule, in the data set filed under Homo sapiens, the Ratio IC50 was over 87.

On to `CNC(=O)c1c[nH]c2ccc(N3CCCc4cc(-c5cnn(C)c5)c(C(F)F)cc43)cc12`, for which the CLint scaled at 1 µM in data set [2] stood at 13 mL/min/kg; in data set [4], 47 mL/min/kg; in data set [5] it was 20 mL/min/kg. Moreover, the IC50 in data set [1] is 12 µM; on CREB-binding protein it was 0.0095 µM. For the same molecule, in data set [3], the EC50 was 2.2 µM. The Ratio IC50 in the data set listed under Homo sapiens worked out at 1300.

For `CNC(=O)Nc1cc(OC)cc(NC(=O)NS(=O)(=O)c2cc(C)c(CCOC)s2)n1`, the IC50 in data set [1] is over 20 µM; at CREB-binding protein, 0.27 µM. Moreover, the Ratio IC50 in the data set filed under Homo sapiens is over 74.

As for `CNC(=O)c1cnn2ccc(N3CCCc4cc(-c5cnn(C)c5)c(C(F)F)cc43)nc12`, the IC50 in data set [1] is over 20 µM; at CREB-binding protein, 1.4 µM. For the same molecule, the Ratio IC50 in the data set listed under Homo sapiens was over 14.

With `Cn1cc(-c2cc3c(cc2C(F)F)N(c2ccc4sc(=O)n(C)c4c2)CCC3)cn1`, the values for the CLint scaled at 1 µM in data set [2], in data set [4] and in data set [5] were 17 mL/min/kg, 71 mL/min/kg and 39 mL/min/kg, respectively. For the same molecule, in data set [1], the IC50 was 18 µM.

For `CNC(=O)Nc1cc(OC)cc(N2CCCc3cc(-c4cnn(C)c4)c(C(F)F)cc32)n1`, in data set [1], the IC50 is over 20 µM. The Ratio IC50 in the data set filed under Homo sapiens is over 170.

On to `CNC(=O)c1ccc2nccc(N3CCCc4cc(-c5cnn(C)c5)c(C(F)F)cc43)c2c1`, for which, in data set [1], the IC50 was over 20 µM. Moreover, in the data set listed under Homo sapiens, the Ratio IC50 was over 590.

For the molecule `CNC(=O)c1cnn2c(C3CCCN3)ccnc12` (configuration not stated), the IC50 in data set [1] was over 84 µM; at CREB-binding protein, 32 µM. In the data set listed under Homo sapiens, the Ratio IC50 is over 2.6.

For `C[C@@H]1CC(=O)Nc2cccc(-c3ccc4c(c3)c(-c3cnn(C)c3)nn4C)c2N1`, the Ratio IC50 in the data set filed under Homo sapiens was found to be 370.
